High-throughput results: PubChem, several laboratories
Compounds with a hit are over-represented: about 2% of the library has one in this group of screens.
NS3 helicase inh: blocks Hepatitis C virus NS3 helicase unwinding | 290,000 tested, 0.56% active | inhibition, % at 10.9 µM | AID 1800 | NS3 helicase DNA unwinding, Cy5 molecular beacon fluorescence;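 active = inhibition above the mean of all tested compounds plus 3 SD, set per campaign, cut at about 35% in these data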;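 also: 0% = DMSO wells and 100% = thioflavine S control wells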
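System: Hepatitis C virus NS3 helicase domain fragment enzyme | Reagent: Annealed dual-labelled DNA beacon duplex, ATP-started | Compound dosing: 10.9 µM single point, 0.8% DMSO | Incubation: 1 h reaction at 25 °C, ATP-initiated | Technique: Cy5 fluorescence | Evaluation: Percent inhibition from t60/t0 fluorescence ratio | Benchmarks: Low DMSO, high thioflavine S at 110 µM | Replication: Singlicate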
core dimer inh: blocks dimerization of HCV core protein. TR-FRET GST/Flag-core106 dimerization, 1536-well. inhibition, % at 5 µM. 300,000 tested, 0.33% active;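 active = inhibition above the mean of all tested compounds plus 3 SD, set per screening campaign, cut at about 45% in these data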
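Assay system – GST-tagged and Flag-tagged HCV core protein residues 1-106 · Quantity – core106 proteins, GST 13.5 nM and Flag 17 nM · Benchmarks – unlabelled core106 and no-GST-core106 wells · Read-out basis – percent inhibition of core106 dimerization signal · Detection – time-resolved FRET, ex 340 nm, em 617 and 671 nm · Schedule – 4 h at 22.5 °C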
PABP FP inh: PABP-poly(A) binding inhibition. PABP-poly(A) RNA binding, fluorescence polarization. 290,000 tested, 1% active. inhibition, % at 35 µM. P11940;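 also: calls also rest on retests at 20 µM and on dose response follow-up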
MLLE-PAM2 inh: blocks PAM2 peptide binding to the PABP1 MLLE domain | inhibition, % at 20 µM | AID 588489 | GST-MLLE / FITC-PAM2 fluorescence polarization | 360,000 tested, 0.36% active | P11940; in the data active = inhibition above about 35%, passing the limit was not always enough;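 also: plate controls were DMSO wells with GST-MLLE for no effect and wells lacking GST-MLLE protein for full effect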
eIF4H FP inh: inhibitors of RNA binding by human eIF4H; Q15056; eIF4H fluorescence polarization binding assay; AID 2012; inhibition, % at 35 µM; 290,000 tested, 0.94% active;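 also: calls also rest on retests at 20 µM and on dose response follow-up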
FID counter: fluorescent intercalator displacement, NS3 helicase counter-screen | inhibition, % at 7.9 µM | DNA fluorescent intercalator displacement, fluorescence | 290,000 tested, 0.17% active; in the data active = inhibition above about 37%;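 also: 0% = vehicle and 100% = reference compound; higher means more ethidium bromide displaced from hairpin DNA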
Starred values were filed as active, the others as inactive. Unless noted, no rule for the calls is given here.

How did Cn1ccnc1SCC(=O)Nc1sccc1C#N do in these assays?
NS3 helicase inh: 8.8; core dimer inh: 70.6*; PABP FP inh: 4.1; MLLE-PAM2 inh: 9.5; eIF4H FP inh: 17.5; FID counter: -7.0

What do the screens show for `COCC(=O)N[C@@H]1c2cc(OC)c(OC)cc2C[C@H]1OCc1ccccc1`?
MLLE-PAM2 inh: 6.9

What do the screens show for `O=C(CCC(=O)c1ccc[nH]1)c1ccc(Cl)cc1`?
NS3 helicase inh: 30.3; core dimer inh: 52.6*; PABP FP inh: 10.6; MLLE-PAM2 inh: -3.2; eIF4H FP inh: 31.5; FID counter: -9.3

Results for Cc1cccc(-n2c(N)cc(=O)nc2SCC(=O)Nc2cc(C)on2)c1 ?
NS3 helicase inh: 1.9; core dimer inh: -1.7; PABP FP inh: 5.5; MLLE-PAM2 inh: 40.3*; eIF4H FP inh: -6.2; FID counter: -15.0

How did CCOC(=O)C1=C(N)n2c(s/c(=C\c3ccco3)c2=O)=C(C(=O)OC(C)C)C1c1ccco1 (stereo unspecified) do in these assays?
NS3 helicase inh: 31.9; core dimer inh: 3.2; PABP FP inh: -3.9; MLLE-PAM2 inh: -8.6; eIF4H FP inh: inconclusive; FID counter: -28.4

How did Cc1ccc(CN2C(=O)N/C(=C/c3ccc4c(c3)n(C)c(=O)n4C)C2=O)cc1 do in these assays?
NS3 helicase inh: 11.2; core dimer inh: -6.3; PABP FP inh: 5.8; eIF4H FP inh: -12.0; FID counter: -18.9

How did Cn1nnnc1Sc1ncnc2scc(-c3ccc([N+](=O)[O-])cc3)c12 do in these assays?
MLLE-PAM2 inh: -15.2

Results for Cc1cc([N+](=O)[O-])nn1CC(=O)N/N=C/c1ccccc1F ?
NS3 helicase inh: -9.0; core dimer inh: 0.7; PABP FP inh: active; MLLE-PAM2 inh: -1.5; eIF4H FP inh: 58.3*; FID counter: -3.8

How did O=C(N/N=C\C=C\c1ccco1)c1cncc(Br)c1 do in these assays?
NS3 helicase inh: 30.6; core dimer inh: -4.7; PABP FP inh: 46.3*; MLLE-PAM2 inh: -6.7; eIF4H FP inh: 66.5*; FID counter: -15.1

Results for CCCCOc1ccc(C(=O)NCC(=O)NCCOc2ccccc2OC)cc1 ?
MLLE-PAM2 inh: -6.4

How did Cc1cc(C(=O)C(C)Cl)c(C)n1Cc1ccco1 (stereo unspecified) do in these assays?
NS3 helicase inh: 14.1; core dimer inh: 25.1; PABP FP inh: 1.6*; MLLE-PAM2 inh: 3.9; eIF4H FP inh: 101.2*; FID counter: -5.7

Results for COC(=O)C1=C(C)NC(=O)/C1=C\c1cc(C)n(-c2cccc(C)c2)c1C ?
NS3 helicase inh: 11.4; core dimer inh: 15.2; PABP FP inh: 119.0*; MLLE-PAM2 inh: -6.5; eIF4H FP inh: 120.9; FID counter: -13.4

Results for COc1ccc(Sc2nnc(Cc3ccccc3)c3ccccc23)cc1 ?
NS3 helicase inh: 7.5; core dimer inh: 6.1; PABP FP inh: 8.4; MLLE-PAM2 inh: 39.8*; eIF4H FP inh: -11.1; FID counter: -1.3

Results for CN(C(=O)c1cccc(COc2ccc(Cl)cc2Cl)c1)c1ccccc1 ?
NS3 helicase inh: -11.2; core dimer inh: -0.4; PABP FP inh: 102.3*; MLLE-PAM2 inh: -2.4; eIF4H FP inh: -9.1; FID counter: -18.1

What do the screens show for `C[C@H](CO)N1C[C@H](C)[C@@H](CN(C)S(C)(=O)=O)OCc2cnnn2CCCC1=O`?
MLLE-PAM2 inh: 1.8

Results for Nc1nonc1C(=O)NCCNCc1cc(Br)ccc1OCc1ccccc1F ?
NS3 helicase inh: -84.2; core dimer inh: -0.1; PABP FP inh: -8.4; MLLE-PAM2 inh: -7.0; eIF4H FP inh: -8.3; FID counter: 39.7*

Results for COc1cc(NC(=O)CSc2nnc3ccccn23)cc(OC)c1OC ?
MLLE-PAM2 inh: -23.1

What do the screens show for `CCC(CC)C(=O)N(C)c1c(C)nc2c(OCc3ccc(OC(F)F)cc3)cccn12`?
MLLE-PAM2 inh: 1.2

What do the screens show for `CCCCNC(=O)C1(C)CCN1Cc1cc(C)ccc1C` (stereo unspecified)?
MLLE-PAM2 inh: -11.9
